ChEMBL document CHEMBL4732158, “Bicyclic Ligand-Biased Agonists of S1P: Exploring Side Chain Modifications to Modulate the PK, PD, and Safety Profiles” (J Med Chem, 2021)

Tests used:
Rattus norvegicus [1] = assay: Reduction in circulating lymphocytes count in Lewis rat at 1 mg/kg, po measured at 4 hrs by hematology analyzer based analysis; type: functional; parameters: scale not given: the % may be the effect or the level left
Procedure, shortened: (§1)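 Lewis rats (n = 2−4) dosed orally at 0.5, 1, 2 or 5 mg/kg; blood parent and phosphate metabolite concentrations and lymphocyte counts taken 4 and 24 h post-dose; phosphate-to-parent ratio from 24 h levels; significance versus vehicle by ANOVA with Dunnett's test.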

[2] = Drug metabolism in Lewis rat blood assessed as concentration of parent compound at 1 mg/kg, po measured at 24 hrs by LC-MS/MS analysis; type: ADME, organism-based; conditions: for Ct / concentration: in vivo, 1 mg/kg, 24 h; for Ct: BLD = below limit of detection; for concentration / concentration at 24 h: read-out: Ct; for concentration at 24 h: Lewis, blood; procedure, shortened: as §1
[3] = Ratio of drug metabolism in Lewis rat blood assessed as phosphate ester metabolite to parent drug at 2 mg/kg, po measured at 24 hrs by LC-MS/MS analysis; type: ADME, organism-based; conditions: in vivo; procedure, shortened: as §1
Rattus norvegicus [4] = assay: Reduction in circulating lymphocytes count in Lewis rat at 2 mg/kg, po measured at 4 hrs by hematology analyzer based analysis; type: functional; parameters: scale not given: the % may be the effect or the level left
Procedure, shortened: (§2)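 Lewis rats (n = 2−4) dosed orally; whole-blood lymphocyte counts taken 4 h and 24 h after dosing and reduction expressed versus vehicle-treated rats. Significance by ANOVA with Dunnett's test (p < 0.05 vs vehicle). Blood levels of parent and phosphate metabolite measured at the same time points in this PK/PD screen.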

[5] = Drug concentration in Lewis rat blood assessed as concentration of parent compound at 2 mg/kg, po measured at 4 hrs by LC-MS/MS analysis; type: ADME, organism-based; conditions: read-out: Ct; for concentration at 4 h: Lewis, blood; procedure, shortened: as §1
[6] = Reduction in circulating lymphocytes count in Lewis rat at 2 mg/kg, po measured at 24 hrs by hematology analyzer based analysis; type: Functional, organism-based; parameters: scale not given: the % may be the effect or the level left; conditions: in vivo; procedure, shortened: as §2
[7] = Drug concentration in Lewis rat blood assessed as concentration of parent compound at 2 mg/kg, po measured at 24 hrs by LC-MS/MS analysis; type: ADME, organism-based; conditions: in vivo; for concentration: read-out: Ct; procedure, shortened: as §1
[8] = Drug concentration in Lewis rat blood assessed as concentration of parent compound at 1 mg/kg, po measured at 4 hrs by LC-MS/MS analysis; type: ADME, organism-based; conditions: for concentration at 4 h: Lewis, blood; for concentration at 4 h / concentration: read-out: Ct; procedure, shortened: as §1
[9] = Pulmonary toxicity in Lewis rat assessed as fold elevation of BAL protein content at 1 mg/kg, po by chemistry analyzer based analysis relative to control; type: organism-based; conditions: in vivo
Procedure, shortened: (§3)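 Lewis rats dosed orally; bronchoalveolar lavage protein measured at study end, expressed as fold over vehicle control.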

[10] = Reduction in circulating lymphocytes count in Lewis rat at 1 mg/kg, po measured at 24 hrs by hematology analyzer based analysis; type: organism-based; parameters: scale not given: the % may be the effect or the level left; conditions: in vivo; procedure, shortened: as §1
[11] = Half life in Lewis rat at 2 mg/kg, po measured at 4 to 72 hrs; type: ADME, organism-based; conditions: in vivo, time 4-72 hrs; for half-life: Lewis
Procedure, shortened: (§4)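 Half-life estimated from oral-dosing blood PK profiles in Lewis rats sampled at four time points: 4, 24, 48 and 72 h.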

[12] = Cardiotoxicity in human iPSC derived cardiomyocytes assessed as change in heart rate at 10 nM measured over 2 hrs by multi-electrode array relative to control; type: toxicity, cell-based; conditions: stem cell-derived cardiomyocyte, 0.01 µM
Procedure, shortened: (§5)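 Phosphate metabolite of each compound prepared and tested on cultured human induced pluripotent stem cell-derived cardiomyocytes at 1 and 10 nM; beat rate change averaged over three or more replicates per concentration unless noted (some n = 2).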

[13] = Cardiotoxicity in human iPSC derived cardiomyocytes assessed as change in heart rate at 1 nM measured over 2 hrs by multi-electrode array relative to control; type: toxicity, cell-based; conditions: stem cell-derived cardiomyocyte, 0.001 µM; procedure, shortened: as §5
[14] = Pulmonary toxicity in Lewis rat assessed as fold elevation of BAL protein content at 2 mg/kg, po by chemistry analyzer based analysis relative to control; type: organism-based; conditions: in vivo; procedure, shortened: as §3
[15] = Half life in Lewis rat at 1 mg/kg, po measured at 4 to 72 hrs; type: ADME, organism-based; conditions: in vivo, time 4-72 hrs; procedure, shortened: as §4
[16] = Drug metabolism in Lewis rat blood assessed as phosphate ester metabolite to parent ratio at 1 mg/kg, po measured at 24 hrs by LC-MS/MS analysis; conditions: in vivo
[17] = in vivo, 1 mg/kg, 4 h, 1 mg/kg, 4 h

Row | SMILES | Activity (Rattus norvegicus [1]) [%] | Activity [6] [%] | concentration at 4 h [8] [nM] | fold change (FC) [9] | Activity [10] [%] | Activity [12] [%] | Activity [13] [%] | concentration at 24 h [2] [nM] | Ratio [16] | also measured
1 | CCCOCCOC1CCc2cc([C@H]3CC[C@](N)(CO)C3)ccc2C1 (stereo partly drawn) | 72 | 40 | 46 | 1.3 | 70 | – | – | – | – | Ct [2]: Bld; Ratio [3]: 2.4; Activity (Rattus norvegicus [4]): 0%; concentration at 4 h [5]: 100 nM; Ct ([7]; BLD = below limit of detection): Bld
2 | COCCCCCC1CCc2cc([C@H]3CC[C@](N)(CO)C3)ccc2C1 (single isomer, unassigned; 23) | – | 81 | – | – | – | -40 | -20 | – | – | half-life [11]: 900 min; Ratio [3]: 8.2; Activity (Rattus norvegicus [4]): 78%; concentration at 4 h [5]: 129 nM; concentration [7]: 51 nM; fold change (FC) [14]: 1.9
3 | CCCCCCCOC1CCc2cc([C@H]3CC[C@](N)(CO)C3)ccc2C1 (stereo in doubt; 33a) | – | – | 32 | 0.85 | 80 | – | – | – | – | Activity (Rattus norvegicus [1]; 1 mg/kg, 4 h): 13%; concentration [2]: 54 nM; half-life [15]: 1740 min
4 | CCCCSCC1CCc2cc([C@H]3CC[C@](N)(CO)C3)ccc2C1 (single isomer, unassigned) | – | 44 | – | – | – | -25 | -14 | – | – | Ratio [3]: 0.23; Activity (Rattus norvegicus [4]): 20%; concentration at 4 h [5]: 138 nM; concentration [7]: 110 nM; fold change (FC) [14]: 1.1
5 | CCCCSC[C@@H]1CCc2cc([C@H]3CC[C@](N)(CO)C3)ccc2C1 | 6 | – | – | 1.1 | 63 | -46 | -28 | 73 | 0.36 | half-life [15]: 1620 min; Ct ([8]; in vivo, 1 mg/kg, 4 h, BLD = below limit of detection): Bld
6 | CC/C=C/CC[C@@H]1CCc2cc([C@H]3CC[C@](N)(CO)C3)ccc2C1 | 27 | – | 66 | 1.1 | 74 | -33 | -11 | 140 | 5.8 | half-life [15]: 240 min
7 | CCCCCCOC1CCc2cc([C@H]3CC[C@](N)(CO)C3)ccc2C1 (stereo in doubt; 30a) | – | – | – | 1.1 | 82 | -40 | -39 | – | – | Activity (Rattus norvegicus [1]; 1 mg/kg, 4 h): 39%; concentration [2]: 28 nM; concentration [8, 17]: 53 nM
8 | CCCCCOC1CCc2cc([C@H]3CC[C@](N)(CO)C3)ccc2C1 (stereo in doubt; 10b) | – | – | – | – | 67 | -49 | -12 | – | 0.27 | Activity (Rattus norvegicus [1]; 1 mg/kg, 4 h): 32%; concentration [2]: 240 nM; concentration [8, 17]: 215 nM
9 | CCCCOC[C@@H]1CCc2cc([C@H]3CC[C@](N)(CO)C3)ccc2C1 | 42 | – | 66 | 0.95 | 71 | – | – | 39 | 0.64 | –
10 | CCCC/C=C\[C@@H]1CCc2cc([C@H]3CC[C@](N)(CO)C3)ccc2C1 | 4 | – | 24 | – | 0 | – | – | 24 | 0.27 | –
11 | CCC/C=C/CC1CCc2cc([C@H]3CC[C@](N)(CO)C3)ccc2C1 (single isomer, unassigned) | 10 | – | 31 | – | 62 | -23 | -9.6 | 51 | 2.3 | half-life [15]: 3720 min
12 | C=CCCCC[C@@H]1CCc2cc([C@H]3CC[C@](N)(CO)C3)ccc2C1 | 9 | – | 30 | – | 75 | – | – | 40 | 19 | half-life [15]: 2820 min
13 | CCSCCCC1CCc2cc([C@H]3CC[C@](N)(CO)C3)ccc2C1 (single isomer, unassigned) | – | 74 | – | – | – | -53 | -42 | – | – | half-life [11]: 840 min; Activity (Rattus norvegicus [4]): 65%; concentration at 4 h [5]: 190 nM; concentration [7]: 42 nM
14 | CCCCCCCOC1CCc2cc([C@H]3CC[C@](N)(CO)C3)ccc2C1 (stereo in doubt; 33b) | – | – | – | 1 | – | – | – | – | – | Activity (Rattus norvegicus [1]; 1 mg/kg, 4 h): 14%; concentration [2]: 25 nM; concentration [8, 17]: 40 nM
15 | CCCSCC[C@@H]1CCc2cc([C@H]3CC[C@](N)(CO)C3)ccc2C1 | – | 73 | – | – | – | -42 | -43 | – | – | Ratio [3]: 0.17; Activity (Rattus norvegicus [4]): 63%; concentration at 4 h [5]: 193 nM; concentration [7]: 72 nM; fold change (FC) [14]: 1.1
16 | CCCCCOC[C@H]1CCc2cc([C@H]3CC[C@](N)(CO)C3)ccc2C1 | 7 | – | 12 | 1.7 | 32 | – | – | 18 | – | –
17 | COCCC1CCc2cc([C@H]3CC[C@](N)(CO)C3)ccc2C1 (stereo in doubt; 21a) | – | 12 | – | – | – | – | – | – | – | Activity (Rattus norvegicus [4]): 0%
18 | COCCCCCCC1CCc2cc([C@H]3CC[C@](N)(CO)C3)ccc2C1 (stereo in doubt; 25b) | – | 79 | – | – | – | – | -25 | – | – | t1/2 ([11]; 2 mg/kg): 26 h; Ratio [3]: 2.5; Activity (Rattus norvegicus [4]; 2 mg/kg, 4 h): 45%; concentration ([5]; in vivo, 2 mg/kg, 4 h, 2 mg/kg, 4 h): 320 nM; concentration [7]: 295 nM; fold change (FC) [14]: 1.2
19 | CCCCCOC[C@@H]1CCc2cc([C@H]3CC[C@](N)(CO)C3)ccc2C1 | 27 | – | 27 | 2 | 80 | – | – | 28 | – | –
20 | CCCCCOC1CCc2cc([C@H]3CC[C@](N)(CO)C3)ccc2C1 (stereo in doubt; 10a) | – | – | 244 | 0.94 | 78 | – | – | 210 | 0.86 | Activity (Rattus norvegicus [1]; 1 mg/kg, 4 h): 62%
21 | CC/C=C\CC[C@@H]1CCc2cc([C@H]3CC[C@](N)(CO)C3)ccc2C1 | 31 | – | 165 | – | 69 | -38 | -21 | 180 | 1.3 | half-life [15]: 300 min
22 | COCCOC[C@@H]1CCc2cc([C@H]3CC[C@](N)(CO)C3)ccc2C1 | 16 | – | 15 | 1.3 | 13 | – | – | – | – | Ct [2]: Bld
23 | CCCC/C=C/[C@@H]1CCc2cc([C@H]3CC[C@](N)(CO)C3)ccc2C1 | 0 | – | 57 | – | 72 | – | – | 77 | 2.6 | half-life [15]: > 4500 min
24 | CCCCCCOC1CCc2cc([C@H]3CC[C@](N)(CO)C3)ccc2C1 (stereo in doubt; 30b) | – | – | – | 1.4 | – | – | – | – | – | Activity (Rattus norvegicus [1]; 1 mg/kg, 4 h): 20%; concentration [2]: 417 nM; concentration [8, 17]: 362 nM
25 | CCC/C=C\CC1CCc2cc([C@H]3CC[C@](N)(CO)C3)ccc2C1 (single isomer, unassigned) | 13 | – | 10 | – | 71 | -25 | -11 | 14 | 8.6 | half-life [15]: 3540 min
26 | CCCOCCOC[C@H]1CCc2cc([C@H]3CC[C@](N)(CO)C3)ccc2C1 | 67 | – | 78 | 2.4 | 20 | – | – | – | – | Ct [2]: Bld
27 | COCCC1CCc2cc([C@H]3CC[C@](N)(CO)C3)ccc2C1 (stereo in doubt; 21b) | – | 2 | – | – | – | – | – | – | – | –
28 | C=CCCOC[C@@H]1CCc2cc([C@H]3CC[C@](N)(CO)C3)ccc2C1 | – | 74 | – | – | – | – | – | – | – | half-life [11]: 660 min; Ratio [3]: 0.9; Activity (Rattus norvegicus [4]): 55%; concentration at 4 h [5]: 170 nM; concentration [7]: 48 nM
